According to ChEMBL document CHEMBL4330087, “Synthesis, antimicrobial activity, attenuation of aminoglycoside resistance in MRSA, and ribosomal A-site binding of pyrene-neomycin conjugates” (Eur J Med Chem, 2019):
Converted amounts (≈) assume the structure as drawn. The source made the active and inactive calls. The calls are words filed in the database; no cut-off is given here.

What was measured:
Ribosomal RNA A-site [1] = assay: Displacement of F-NEO from Escherichia coli rRNA-A site after 10 to 20 mins by fluorescence assay; type: nucleic-acid assay
In short: (§1)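 A 100 nM F-NEO:A-site RNA complex in 10 mM HEPES, 50 mM NaCl, 0.04 mM EDTA, pH 7.0 was titrated with 2-fold dilutions of ligand from 20 to 0.009 μM, or from 60 or 40 μM for weaker ligands. Incubated 10-20 min at room temperature, fluorescence read at ex 485/em 525 nm. IC50 from dose-response curve fit.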

Ribosomal RNA A-site [2] = assay: Displacement of F-NEO from human mitochondrial rRNA-A site after 10 to 20 mins by fluorescence assay; type: nucleic-acid assay; in short: as §1
Escherichia coli [3] = assay: Antibacterial activity against multidrug-resistant Escherichia coli H4H at 6.25 uM after 15 to 20 hrs by CLSI protocol based microdilution assay relative to control; type: functional
In short: (§2)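 Exponential-phase cultures were exposed to 6.25 μM compound in duplicate with neomycin as reference, at 37 °C in a humidified incubator for 15-20 h. Broth and culture controls received sterile water with 1% DMSO. Percent growth inhibition was calculated against the growth and background controls.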

Escherichia coli [4] = assay: Antibacterial activity against Escherichia coli O157:H7 at 6.25 uM after 15 to 20 hrs by CLSI protocol based microdilution assay relative to control; type: functional; in short: as §2
Acinetobacter baumannii = assay: Antibacterial activity against NEO-sensitive Acinetobacter baumannii ATCC 19606 at 6.25 uM after 15 to 20 hrs by CLSI protocol based microdilution assay relative to control; type: functional, ATCC 19606 = CIP 70.34 = JCM 6841
In short: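 Single-concentration screen at 6.25 μM against exponential-phase cultures, in duplicate, with NEO as reference. Enterococcus was grown in BHI broth, M. smegmatis in TS broth with 0.05% Tween 80, and all other strains in TS broth. The 1% DMSO water vehicle was added to broth (background) and culture (growth control). Incubation was 37 °C, humidified, 15-20 h. Result is percent growth inhibition.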

Staphylococcus aureus [5] = assay: Antibacterial activity against NEO-sensitive Staphylococcus aureus C2 after 15 to 20 hrs by CLSI protocol based microdilution assay; type: functional
In short: (§3)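 CLSI broth microdilution MIC in triplicate on exponential-phase cells, ~3×10^5 cells per mL in cation-adjusted Mueller-Hinton broth. Compound was added from 10× stocks in 10% DMSO as serial 2-fold dilutions, final 50 to 0.78 μM. Plates were incubated at 37 °C, humidified, 15-20 h. Growth was read as absorbance at 595 nm, and percent inhibition was averaged over triplicates.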

Staphylococcus aureus [6] = assay: Antibacterial activity against NEO-sensitive Staphylococcus aureus C1 after 15 to 20 hrs by CLSI protocol based microdilution assay; type: functional; in short: as §3
Staphylococcus aureus [7] = assay: Antibacterial activity against NEO-sensitive Staphylococcus aureus NRS77 after 15 to 20 hrs by CLSI protocol based microdilution assay; type: functional; in short: as §3
Staphylococcus aureus [8] = assay: Antibacterial activity against NEO-sensitive Staphylococcus aureus 6538 after 15 to 20 hrs by CLSI protocol based microdilution assay; type: functional; in short: as §3
Ribosomal RNA A-site [9] = assay: Binding affinity to rRNA-A site in Escherichia coli S30 extract assessed as inhibition of protein translation after 20 mins; type: nucleic-acid assay
Ribosomal RNA A-site [10] = assay: Binding affinity to rRNA-A site in human MDA-MB-231 cells assessed as inhibition of protein translation; type: cell-based
Staphylococcus aureus [11] = assay: Antibacterial activity against NEO-sensitive Staphylococcus aureus 25923 after 15 to 20 hrs by CLSI protocol based microdilution assay; type: functional
In short: (§4)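 CLSI broth microdilution on exponential-phase bacteria at ~3×10^5 cells/mL in cation-adjusted Mueller-Hinton broth. Serial 2-fold dilutions gave final concentrations of 50 to 0.78 μM; compound stocks were 10× in 10% DMSO. Incubated at 37 °C for 15-20 h, growth read at A595. Percent inhibition averaged over triplicates; MIC in μM.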

Staphylococcus aureus [12] = assay: Antibacterial activity against NEO-sensitive Staphylococcus aureus harboring NorA mutant after 15 to 20 hrs by CLSI protocol based microdilution assay; type: functional; in short: as §4
[13] = system: Staphylococcus epidermidis; assay: Antibacterial activity against NEO-sensitive Staphylococcus epidermidis 12384 after 15 to 20 hrs by CLSI protocol based microdilution assay; type: functional; in short: as §4
Staphylococcus aureus [14] = assay: Antibacterial activity against methicillin-resistant Staphylococcus aureus 33591 after 15 to 20 hrs by CLSI protocol based microdilution assay; type: functional; in short: as §4
Staphylococcus aureus [15] = assay: Antibacterial activity against methicillin-resistant Staphylococcus aureus A960649 after 15 to 20 hrs by CLSI protocol based microdilution assay; type: functional; in short: as §4
Staphylococcus aureus [16] = assay: Antibacterial activity against methicillin-resistant Staphylococcus aureus SU-5 after 15 to 20 hrs by CLSI protocol based microdilution assay; type: functional; in short: as §4
Staphylococcus aureus [17] = assay: Antibacterial activity against methicillin-resistant Staphylococcus aureus M0602 after 15 to 20 hrs by CLSI protocol based microdilution assay; type: functional; in short: as §4
Streptococcus pyogenes = assay: Antibacterial activity against NEO-resistant Streptococcus pyogenes C203 after 15 to 20 hrs by CLSI protocol based microdilution assay; type: functional; in short: as §4
Bacillus anthracis = assay: Antibacterial activity against NEO-sensitive Bacillus anthracis BA852 after 15 to 20 hrs by CLSI protocol based microdilution assay; type: functional; in short: as §4
[18] = system: Mycolicibacterium smegmatis; assay: Antibacterial activity against NEO-sensitive Mycobacterium smegmatis after 15 to 20 hrs by CLSI protocol based microdilution assay; type: functional; in short: as §4
Escherichia coli [19] = assay: Antibacterial activity against NEO-sensitive Escherichia coli ATCC 25922 after 15 to 20 hrs by CLSI protocol based microdilution assay; type: functional; in short: as §4
Escherichia coli [20] = assay: Antibacterial activity against NEO-sensitive Escherichia coli harboring TolC mutant after 15 to 20 hrs by CLSI protocol based microdilution assay; type: functional; in short: as §4
Escherichia coli [21] = assay: Antibacterial activity against multidrug-resistant Escherichia coli H4H after 15 to 20 hrs by CLSI protocol based microdilution assay; type: functional; in short: as §4
[22] = Toxicity in Caenorhabditis elegans infected with methicillin-resistant Staphylococcus aureus assessed as effect on nematode larvae viability by measuring decrease in formazan production at 6.25 to 50 uM after 24 hrs by MTT assay relative to control
[23] = Toxicity in Caenorhabditis elegans infected with methicillin-resistant Staphylococcus aureus assessed as effect on nematode larvae viability by measuring decrease in formazan production at 3.13 to 1.56 uM after 24 hrs by MTT assay

| SMILES | IC50 (Ribosomal RNA A-site [1]) [nM] | IC50 (Ribosomal RNA A-site [2]) [nM] | Activity (Escherichia coli [3]) | Activity (Escherichia coli [4]) [%] | Activity (Acinetobacter baumannii) [%] | MIC (Staphylococcus aureus [5]) [µM] | MIC (Staphylococcus aureus [6]) [µM] | IC50 (Ribosomal RNA A-site [9]) [nM] | IC50 (Ribosomal RNA A-site [10]) [nM] | MIC (Staphylococcus aureus [12]) [µM] | MIC [13] [µM] | MIC (Staphylococcus aureus [15]) [µM] | MIC (Staphylococcus aureus [16]) [µM] | MIC (Staphylococcus aureus [17]) [µM] | MIC (Streptococcus pyogenes) | MIC (Bacillus anthracis) [µM] | MIC [18] [µM] | MIC (Escherichia coli [19]) [µM] | MIC (Escherichia coli [20]) [µM] | MIC (Escherichia coli [21]) [µM] | other results |
| --- | --- | --- | --- | --- | --- | --- | --- | --- | --- | --- | --- | --- | --- | --- | --- | --- | --- | --- | --- | --- | --- |
| NC[C@@H]1O[C@H](O[C@H]2[C@@H](O)[C@H](O[C@@H]3[C@@H](O)[C@H](N)C[C@H](N)[C@H]3O[C@H]3O[C@H](CN)[C@@H](O)[C@H](O)[C@H]3N)O[C@@H]2CNC(=O)Cc2ccc3ccc4cccc5ccc2c3c45)[C@H](N)[C@@H](O)[C@@H]1O | 303 | 339 | inactive | 0 | 6 | > 25 | > 25 | 1280 | 1200 to 1280 | – | – | – | – | – | – | – | – | – | – | – | MIC (Staphylococcus aureus [7]): > 25 µM; MIC (Staphylococcus aureus [8]): > 25 µM |
| NC[C@@H]1O[C@H](O[C@H]2[C@@H](O)[C@H](O[C@@H]3[C@@H](O)[C@H](N)C[C@H](N)[C@H]3O[C@H]3O[C@H](CN)[C@@H](O)[C@H](O)[C@H]3N)O[C@@H]2CNC(=O)CCCc2ccc3ccc4cccc5ccc2c3c45)[C@H](N)[C@@H](O)[C@@H]1O | 170 | 465 | 0% | 0 | 5 | – | – | – | – | 12.5 (≈ 11 µg/mL) | 12.5 (≈ 11 µg/mL) | 12.5 (≈ 11 µg/mL) | 25 (≈ 22.1 µg/mL) | 25 (≈ 22.1 µg/mL) | 25 µM (≈ 22.1 µg/mL) | 12.5 (≈ 11 µg/mL) | 12.5 (≈ 11 µg/mL) | > 25 | 12.5 (≈ 11 µg/mL) | > 25 | MIC (Staphylococcus aureus [11]): 12.5 µM (≈ 11 µg/mL); MIC (Staphylococcus aureus [14]): 12.5 µM (≈ 11 µg/mL) |
| NC[C@@H]1O[C@H](O[C@H]2[C@@H](O)[C@H](O[C@@H]3[C@@H](O)[C@H](N)C[C@H](N)[C@H]3O[C@H]3O[C@H](CN)[C@@H](O)[C@H](O)[C@H]3N)O[C@@H]2CSCCNC(=O)CCc2ccc3ccc4cccc5ccc2c3c45)[C@H](N)[C@@H](O)[C@@H]1O | 191 | 211 | inactive | – | 8 | 12.5 (≈ 11.6 µg/mL) | 25 (≈ 23.3 µg/mL) | – | – | – | – | – | – | – | – | – | – | – | – | – | MIC (Staphylococcus aureus [7]): 6.3 µM (≈ 5.86 µg/mL); MIC (Staphylococcus aureus [8]): 12.5 µM (≈ 11.6 µg/mL); Activity [22]: 50 to 75%; Activity [23]: Non-Toxic |
| NC[C@@H]1O[C@H](O[C@H]2[C@@H](O)[C@H](O[C@@H]3[C@@H](O)[C@H](N)C[C@H](N)[C@H]3O[C@H]3O[C@H](CN)[C@@H](O)[C@H](O)[C@H]3N)O[C@@H]2CSCCNC(=O)Cc2ccc3ccc4cccc5ccc2c3c45)[C@H](N)[C@@H](O)[C@@H]1O | 95 | 90 | – | – | 6 | 12.5 (≈ 11.5 µg/mL) | 12.5 (≈ 11.5 µg/mL) | 269 | 269 | 6.25 to 12.5 (≈ 5.73 to 11.5 µg/mL) | 6.25 (≈ 5.73 µg/mL) | 12.5 (≈ 11.5 µg/mL) | 25 (≈ 22.9 µg/mL) | 25 (≈ 22.9 µg/mL) | inactive | 6.25 (≈ 5.73 µg/mL) | 6.25 (≈ 5.73 µg/mL) | > 25 | 6.25 (≈ 5.73 µg/mL) | > 25 | MIC (Staphylococcus aureus [7]): 3.2 µM (≈ 2.93 µg/mL); Activity [22]: 50 to 75%; Activity [23]: Non-Toxic |
| NC[C@@H]1O[C@H](O[C@H]2[C@@H](O)[C@H](O[C@@H]3[C@@H](O)[C@H](N)C[C@H](N)[C@H]3O[C@H]3O[C@H](CN)[C@@H](O)[C@H](O)[C@H]3N)O[C@@H]2CSCCNC(=O)CCCc2ccc3ccc4cccc5ccc2c3c45)[C@H](N)[C@@H](O)[C@@H]1O | 148 | 168 | <=30% | 3 | 10 | – | – | 927 | 927 | 6.25 to 12.5 (≈ 5.9 to 11.8 µg/mL) | 6.25 (≈ 5.9 µg/mL) | 12.5 (≈ 11.8 µg/mL) | 25 (≈ 23.6 µg/mL) | 25 (≈ 23.6 µg/mL) | 50 µM (≈ 47.2 µg/mL) | 6.25 (≈ 5.9 µg/mL) | 6.25 (≈ 5.9 µg/mL) | > 25 | 6.25 (≈ 5.9 µg/mL) | > 25 | MIC (Staphylococcus aureus [11]): 12.5 µM (≈ 11.8 µg/mL); MIC (Staphylococcus aureus [14]): 12.5 µM (≈ 11.8 µg/mL) |
| NC[C@@H]1O[C@H](O[C@H]2[C@@H](O)[C@H](O[C@@H]3[C@@H](O)[C@H](N)C[C@H](N)[C@H]3O[C@H]3O[C@H](CN)[C@@H](O)[C@H](O)[C@H]3N)O[C@@H]2CSCCNC(=S)NCCCCCCNC(=O)CCCc2ccc3ccc4cccc5ccc2c3c45)[C@H](N)[C@@H](O)[C@@H]1O | 254 | 235 | 5 - 30% | 0 | 8 | – | – | 213 | 213 | 6.25 (≈ 6.89 µg/mL) | 3.13 (≈ 3.45 µg/mL) | 25 (≈ 27.6 µg/mL) | 50 (≈ 55.1 µg/mL) | 25 to 50 (≈ 27.6 to 55.1 µg/mL) | inactive | 3.13 (≈ 3.45 µg/mL) | 6.25 (≈ 6.89 µg/mL) | > 25 | 1.56 to 3.13 (≈ 1.72 to 3.45 µg/mL) | > 25 | MIC (Staphylococcus aureus [11]): 6.25 µM (≈ 6.89 µg/mL); MIC (Staphylococcus aureus [14]): 25 µM (≈ 27.6 µg/mL) |
